High-throughput results (PubChem)
Shown are actives, neighbours in structure and some others; about 2.3% of the full set was active somewhere.
TRPC4 agonist = TRPC4 (mouse) channel activation. Q9QUQ5. HEK293 TRPC4beta/mu-opioid, Fluo4 calcium fluorescence; active compounds read high. B-score at 10 µM. actives 0.49% (n = 310,000). AID 2237;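 active = B-score above 5 SD of library B-scores, and initial fluorescence ratio not above library mean plus 5 SD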;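 also: positive B-score marks a calcium rise read as TRPC4 activation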
Target sequence (Q9QUQ5 whole entry, looked up): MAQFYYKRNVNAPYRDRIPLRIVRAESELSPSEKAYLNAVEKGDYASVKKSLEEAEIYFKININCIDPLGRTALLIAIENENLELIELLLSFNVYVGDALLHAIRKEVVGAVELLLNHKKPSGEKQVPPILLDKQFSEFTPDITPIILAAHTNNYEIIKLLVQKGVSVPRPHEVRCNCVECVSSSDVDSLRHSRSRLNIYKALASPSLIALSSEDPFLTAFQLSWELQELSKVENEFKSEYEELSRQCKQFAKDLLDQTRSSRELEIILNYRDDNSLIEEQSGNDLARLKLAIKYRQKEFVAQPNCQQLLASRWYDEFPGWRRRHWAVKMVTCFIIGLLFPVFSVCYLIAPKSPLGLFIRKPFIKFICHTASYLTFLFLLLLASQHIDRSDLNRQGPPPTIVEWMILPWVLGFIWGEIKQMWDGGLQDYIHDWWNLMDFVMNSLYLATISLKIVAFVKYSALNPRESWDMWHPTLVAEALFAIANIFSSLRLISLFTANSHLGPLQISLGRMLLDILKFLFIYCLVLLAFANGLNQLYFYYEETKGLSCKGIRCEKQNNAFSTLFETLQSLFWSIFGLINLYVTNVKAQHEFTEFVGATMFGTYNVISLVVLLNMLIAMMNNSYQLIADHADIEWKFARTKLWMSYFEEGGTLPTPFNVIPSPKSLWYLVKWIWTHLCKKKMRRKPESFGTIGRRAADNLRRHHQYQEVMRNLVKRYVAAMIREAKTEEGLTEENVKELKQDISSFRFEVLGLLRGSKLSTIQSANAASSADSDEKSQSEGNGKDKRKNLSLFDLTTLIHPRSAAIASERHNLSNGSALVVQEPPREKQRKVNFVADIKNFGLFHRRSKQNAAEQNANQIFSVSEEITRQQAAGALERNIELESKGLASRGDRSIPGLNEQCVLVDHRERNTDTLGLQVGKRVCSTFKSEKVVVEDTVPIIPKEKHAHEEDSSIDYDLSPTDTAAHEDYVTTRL
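Assay system: HEK293 cells stably co-expressing mouse TRPC4beta and mu-opioid receptor / Timing: Fluo4 dye loading 45 min at room temperature, 110 s recording / Signal: Fluo4 calcium-sensitive dye fluorescence, kinetic, 1 Hz baseline / Read-out: integrated baseline-normalised fluorescence ratio, converted to per-well B score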
TRPC4 inh = TRPC4 (mouse) channel inhibition | HEK293 TRPC4beta/mu-opioid, DAMGO-evoked Fluo4 calcium flux; active compounds read low | B-score at 10 µM | actives 0.39% (n = 300,000) | AID 2247;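 active = B-score over 3 SD under the library average, no early fluorescence shift, positive overall ratio signal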
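Assay system: HEK293 cells with stable TRPC4beta plus mu-opioid receptor expression. Dosing: single dose. Measured by: Fluo4 Ca2+ flux fluorescence. Also added: DAMGO in two steps, submaximal then maximal. Read-out: B score from integrated Fluo4 fluorescence ratio.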
TRPC6 activator = mouse TRPC6 channel activation | B-score at 10 µM | actives 0.13% (n = 310,000) | AID 2550 | Q61143 | HEK293-TRPC6 membrane potential dye fluorescence; active compounds read high;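 active = B-score of the integrated fluorescence ratio above library mean plus 3 SD, and starting fluorescence ratio within library mean plus 5 SD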;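 also: higher score means more depolarization so channel activation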
TRPC6 inhibitor = inhibitors of mouse TRPC6 channel; actives 1.1% (n = 310,000); HEK293-TRPC6, membrane potential dye, ACh-evoked depolarization; active compounds read low; Q61143; B-score at 10 µM;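 active = B-score under library mean minus 3 SD, initial fluorescence not abnormally high, positive integrated signal ratio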;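 also: B-score derived from integrated fluorescence ratio over the kinetic read; more negative B-score means stronger inhibition of depolarization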
TRPC4 PAM = allosteric potentiators of mouse TRPC4 channel. HEK293 TRPC4beta/mu-opioid, DAMGO EC20, Fluo-4 Ca2+ flux; active compounds read high. B-score at 10 µM. actives 0.42% (n = 310,000);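 active = B-score of calcium response area above 5 SD of library B-scores, with initial fluorescence ratio within 5 SD of library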
TRPC4 spec 2 = second check of whether TRPC6 inhibitors also affect mouse TRPC4. shares compounds with TRPC6 inhibitor. actives 42% (n = 920). AID 2776. inhibition, % at 10 µM. HEK293 TRPC4/MOR, membrane potential dye fluorescence; channel activated by saturating DAMGO dose;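 active = compounds whose fluorescence signal differed from control wells by over 3 SD, either direction, in both duplicate plates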
TRPC4 spec = selectivity of TRPC6 inhibitors: effect on mouse TRPC4; shares compounds with TRPC6 inhibitor; HEK293 TRPC4/mu-opioid, membrane potential fluorescence; activity change, negative = inhibition, % at 10 µM; actives 61% (n = 920);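 active = rise or fall in signal beyond 3 SD of buffer-only wells in both replicate plates, either sign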;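 also: integrated kinetic ratio of fluorescence range over baseline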
HEK293 MPD ctr 2-1 = second check of TRPC6 inhibitor effects in parental HEK293 cells. shares compounds with TRPC6 inhibitor. parental HEK293 membrane potential dye fluorescence; maximal acetylcholine challenge after compound addition. signal change vs control, % at 10 µM. actives 31% (n = 920);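 active = membrane potential signal moving either way by over 3 SD of the maximum-effect control, in both duplicate plates, meaning non-specific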
HEK293 MPD ctr-1 = counter-screen for TRPC6 inhibitors: effect in parental HEK293 cells | membrane potential signal change, % at 10 µM | actives 60% (n = 920) | shares compounds with TRPC6 inhibitor | AID 2780 | parental HEK293 membrane potential dye fluorescence;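 active = membrane potential signal shifting up or down by more than 3 SD of buffer-only wells, on both duplicate plates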
HEK293 MPD ctr-2 = parental HEK293 nonspecific activity of TRPC6 modulators | membrane potential dye fluorescence | AID 488924 | actives 51% (n = 2,400) | membrane potential signal change, % at 10 µM | shares compounds with TRPC6 inhibitor;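 active = membrane potential signal moves up or down beyond 5 SD from buffer-only wells, on both duplicate plates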
HEK293 MPD ctr 2-2 = second counter-screen for TRPC6 modulators: effect in parental HEK293 cells | shares compounds with TRPC6 inhibitor | membrane potential dye fluorescence; after compound, maximal acetylcholine stimulation | inhibition, % at 10 µM | actives 14% (n = 2,400) | AID 488926;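 active = membrane potential signal drops by more than 5 SD from the mean control signal, in both duplicate plates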
TRPC4 ctr mod = selectivity of TRPC6 modulators against mouse TRPC4; shares compounds with TRPC6 inhibitor; HEK293 TRPC4/mu-opioid, membrane potential fluorescence; percent change from control (negative = decrease, positive = increase), % at 10 µM; actives 69% (n = 2,400);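 active = membrane potential signal moved up or down beyond 5 SD of buffer control wells, in both duplicate plates, actives on both sides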
TRPC4/MOR inh 2 = second selectivity test of TRPC6 modulators against mouse TRPC4 | shares compounds with TRPC6 inhibitor | HEK293 TRPC4/mu-opioid, membrane potential dye fluorescence; stimulated with maximal-effect DAMGO | inhibition, % at 10 µM | actives 55% (n = 2,400) | AID 488928;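 active = drop in membrane potential signal beyond 5 SD of the control wells in both duplicate plates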;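 also: TRPC4 counter screen for TRPC6 hits run under conditions tuned for TRPC6 not TRPC4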
TRPC6 block conf = confirmation of mouse TRPC6 inhibitors | shares compounds with TRPC6 inhibitor | HEK293-TRPC6, membrane potential dye, ACh-evoked depolarization | inhibition, % at 10 µM | actives 43% (n = 3,300) | AID 488960;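 active = fluorescence ratio falls more than 5 SD below the full-stimulation control mean, in both duplicate runs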;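 also: integrated fluorescence ratio of peak minus minimum over baseline after agonist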
TRPC6 act confirm = mouse TRPC6 activator confirmation; shares compounds with TRPC6 inhibitor; HEK293-TRPC6 membrane potential dye fluorescence, FDSS; activation, % at 10 µM; actives 11% (n = 2,800);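 active = ratio signal rise beyond 5 SD above unstimulated control wells' mean, seen in both duplicate runs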
Numbers stand for hits; . = inactive; / = no result given; + = active, no number.

SMILES	TRPC4 agonist	TRPC4 inh	TRPC6 activator	TRPC6 inhibitor	TRPC4 PAM	HEK293 MPD ctr-2	HEK293 MPD ctr 2-2	TRPC4 ctr mod	TRPC4/MOR inh 2	TRPC6 block conf	TRPC6 act confirm	others
COc1ccccc1N1CCc2c(C)nc3c(OC)cccc3c21	.	-6	.	-6.5	.	-114%	.	-19%	58%	46%	.
CCN(CC)C1CCN(C(=O)CCc2nnc(CCCCc3ccccc3)o2)C1 (stereo unspecified)	.	.	.	-5.2	.	.	.	.	.	.	.
Cc1ccc(NC(=O)C2C3C=CC4(O3)C2C(=O)N(CCCN2CCCC2)C4C(=O)NC2CCCCC2)cc1Cl (stereo unspecified)	.	.	.	.	.	/	/	/	/	/	/
CN(C)CCCN(C(=O)c1ccc(C(=O)c2ccccc2)cc1)c1nc2cc3c(cc2s1)OCO3	.	.	.	.	.	/	/	/	/	/	/
CCOC(=O)c1c(NC(=O)CSc2nnc(C)s2)sc2c1CCN(C)C2	.	.	.	-5.8	.	-65%	.	-16%	.	.	.
O=C(NCCc1ccc(Cl)cc1)C1CCCO1 (stereo unspecified)	.	.	.	.	.	/	/	/	/	/	/
CN(C)CCCN(C(=O)c1ccc(C(=O)c2ccccc2)cc1)c1nc2c(F)cccc2s1	.	.	.	-6.2	.	.	.	.	82%	60%	.
Oc1ccc(-c2cn3ccccc3n2)cc1O	.	.	.	.	.	/	/	/	/	/	/
CCCCc1c(C)nc2nc(SCc3ccc(Cl)cc3)[nH]n2c1=O	.	.	.	.	.	/	/	/	/	/	/
Cc1c(O)c(CN(C)C)cc2c1oc(=O)c1ccccc12	.	.	.	-5.2	.	-126%	.	-28%	.	.	.
CC(C)(C)OC(=O)N1CCC(c2cc(=O)n3[nH]cc(C(=O)Nc4ccc(F)c(Cl)c4)c3n2)CC1	.	.	.	.	.	/	/	/	/	/	/
c1ccc(CNc2c3ccccc3nc3ccccc23)cc1	.	-7	.	-7.78	.	/	/	/	/	.	.	TRPC4 spec 2=59.5%;TRPC4 spec=-23.2%;HEK293 MPD ctr 2-1=45.0%;HEK293 MPD ctr-1=-449.5%
C[N+](C)(C)CC/C=C1/c2ccccc2CSc2ccccc21	.	.	.	-5.5	.	.	72%	.	.	82%	.
O=C(NCCNC(=O)c1ccc(Br)o1)c1cccnc1	.	.	.	.	.	/	/	/	/	/	/
CNC(=O)c1c(NC(=O)CCS(=O)(=O)c2ccc(F)cc2)sc(C)c1C	.	.	.	.	.	/	/	/	/	/	/
O=C(c1cccc(S(=O)(=O)N2CCN(c3ccccc3)CC2)c1)N1CCCCCCC1	.	.	.	.	.	/	/	/	/	/	/
COC(=O)c1sc(NC(=O)C2CCCCC2C(=O)O)c(C(=O)OC)c1C (stereo unspecified)	.	.	.	.	.	/	/	/	/	/	/
Cc1onc(-c2c(F)cccc2Cl)c1C(=O)NC(=S)Nc1c(C)n(C)n(-c2ccccc2)c1=O	.	.	.	-9.2	.	/	/	/	/	.	.	TRPC4 spec 2=.;TRPC4 spec=.;HEK293 MPD ctr 2-1=38%;HEK293 MPD ctr-1=.
C[N+](C)(C)CCOC(=O)C1(c2ccccc2)CCCC1	.	.	.	-8.52	.	/	/	/	/	69.2%	.	TRPC4 spec 2=.;TRPC4 spec=.;HEK293 MPD ctr 2-1=1.0%;HEK293 MPD ctr-1=.
COc1cc2nc(N3CCNCC3)nc(N)c2cc1OC	.	.	.	-11.2	.	-246.5%	91.5%	-38.0%	53.0%	64.0%	.
COc1ccc(C(=O)NNC2=Nc3cccc4cccc2c34)cc1	.	.	.	.	.	/	/	/	/	/	/
CC(=O)Nc1ccc(NC(=O)C(C)OC(=O)CSCc2cccc(Cl)c2)cc1 (stereo unspecified)	.	.	.	.	.	/	/	/	/	/	/
COc1ccc(CNC2CCCc3ccccc32)c(OC)c1 (stereo unspecified)	.	.	.	-6	.	218%	.	53%	63%	64%	/
CCN1CCN(C(=O)c2cc3c(s2)-c2ccccc2S(=O)(=O)C3)CC1	.	.	.	.	.	/	/	/	/	/	/
O=C(NCc1ccccc1)C1CCCN1S(=O)(=O)c1ccc(Cl)cc1 (stereo unspecified)	.	.	.	.	.	/	/	/	/	/	/
SMILES	TRPC4 agonist	TRPC4 inh	TRPC6 activator	TRPC6 inhibitor	TRPC4 PAM	HEK293 MPD ctr-2	HEK293 MPD ctr 2-2	TRPC4 ctr mod	TRPC4/MOR inh 2	TRPC6 block conf	TRPC6 act confirm	others
COc1cc(Nc2c3c(nc4ccccc24)CCCC3)cc(OC)c1OC	.	.	.	-6.1	.	-96%	.	-20%	38%	.	.
CCN1C(=O)/C(=C/c2ccc(OC)c(OC)c2)N=C1SCC(=O)NCc1ccco1	.	.	.	.	.	/	/	/	/	/	/
CCOC(=O)C1(CCOc2ccccc2)CCN(Cc2ccc(COC)o2)CC1	.	.	.	.	.	/	/	/	/	/	/
COc1ccc(OC)c(C2C(C(C)=O)=C(C)Nc3ncnn32)c1 (stereo unspecified)	.	.	.	.	.	/	/	/	/	/	/
CCNc1nc(N2CCCCC2)nc(-n2nnc(C(=O)OCC)c2C)n1	.	.	12.3	.	.	.	.	112.5%	80.5%	.	67.5%
Cn1cnc2cc(NC(=O)c3ccc(Cl)cc3)ccc21	.	.	.	-5.32	.	.	.	-11.0%	.	.	.
CCOC(=O)C1=C(COC(=O)c2cc(Br)c(Br)s2)NC(=O)NC1C (stereo unspecified)	.	.	.	.	.	/	/	/	/	/	/
CCCCn1nnnc1SCC(=O)c1cc(Cl)ccc1OC	.	.	.	.	.	/	/	/	/	/	/
COc1ccc(C(=O)N(c2ccccc2)C2C=CS(=O)(=O)C2)cc1 (stereo unspecified)	.	.	.	.	.	/	/	/	/	/	/
COc1cc(OC)c(OC)cc1/C=N/Nc1nc2ccccc2[nH]1	.	.	.	-5.2	.	.	.	-11%	.	.	.
